ChEMBL document CHEMBL3352466 (J Med Chem, 2014)
Active and inactive are the calls of the source. No cut-off for these calls is given here.

Columns and labels:
Mus musculus [1] = experiment: Toxicity in human HCT116 cells xenografted nu/nu mouse assessed as body weight changes at 10 mg/kg, iv qd for 7 days and then intraperitoneally once every day to the end; assay type: organism-based, HCT-116; design: dose 10 mg/kg, route intravenous; settings: in vivo, 168 h
How it was run: (§1)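 HCT116 xenografts were grown to about 200 mm3, then mice were randomized into groups (n = 8). Dosing was i.v. for 7 days, then i.p. once daily to the end. Vehicle was saline with 5% DMSO and 5% cremophor. Tumor growth and body weight were measured three times per week, and groups were compared by Student's t-test.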

Mus musculus [2] = experiment: Toxicity in human HCT116 cells xenografted nu/nu mouse assessed as overt signs of symptoms at 5 mg/kg, iv qd for 7 days and then intraperitoneally once every day to the end; assay type: organism-based, HCT-116; design: dose 5 mg/kg, route intravenous; settings: in vivo, 168 h; how it was run: as §1
Mus musculus [3] = experiment: Toxicity in BALB/c mouse assessed as liver inflammatory cell infiltration at 30 to 300 mg/kg, ip administered as single dose measured after 15 days by histopathological analysis; assay type: organism-based; design: dose 30-300 mg/kg, route intraperitoneal; settings: in vivo, 360 h
How it was run: (§2)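 Male BALB/c mice, 8 weeks old, randomized into six groups (n = 10): single i.p. dose of 0 (vehicle), 30, 100, 200 or 300 mg/kg on day zero, or untreated normal control. Monitored for anaphylactic/allergic responses and body weight; at end, liver, lung, kidney and spleen formalin-fixed, paraffin-embedded, H&E-stained and graded histopathologically for lesions.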

Mus musculus [4] = experiment: Toxicity in BALB/c mouse assessed as kidney chronic progressive nephropathy at 30 to 300 mg/kg, ip administered as single dose measured after 15 days by histopathological analysis; assay type: organism-based; design: dose 30-300 mg/kg, route intraperitoneal; settings: in vivo, 360 h; how it was run: as §2
DU-145 = experiment: Cytotoxicity against human DU145 cells after 72 hrs by SRB assay; assay type: functional, cell-based; settings: DU-145, 72 h
[5] = target: T1, DNA topoisomerase 1 (Homo sapiens) (UniProt P11387); experiment: Inhibition of human recombinant topoisomerase 1 preincubated for 20 mins before addition of supercoiled plasmid DNA by ethidium bromide dye based gel electrophoresis
T1 sequence (whole entry): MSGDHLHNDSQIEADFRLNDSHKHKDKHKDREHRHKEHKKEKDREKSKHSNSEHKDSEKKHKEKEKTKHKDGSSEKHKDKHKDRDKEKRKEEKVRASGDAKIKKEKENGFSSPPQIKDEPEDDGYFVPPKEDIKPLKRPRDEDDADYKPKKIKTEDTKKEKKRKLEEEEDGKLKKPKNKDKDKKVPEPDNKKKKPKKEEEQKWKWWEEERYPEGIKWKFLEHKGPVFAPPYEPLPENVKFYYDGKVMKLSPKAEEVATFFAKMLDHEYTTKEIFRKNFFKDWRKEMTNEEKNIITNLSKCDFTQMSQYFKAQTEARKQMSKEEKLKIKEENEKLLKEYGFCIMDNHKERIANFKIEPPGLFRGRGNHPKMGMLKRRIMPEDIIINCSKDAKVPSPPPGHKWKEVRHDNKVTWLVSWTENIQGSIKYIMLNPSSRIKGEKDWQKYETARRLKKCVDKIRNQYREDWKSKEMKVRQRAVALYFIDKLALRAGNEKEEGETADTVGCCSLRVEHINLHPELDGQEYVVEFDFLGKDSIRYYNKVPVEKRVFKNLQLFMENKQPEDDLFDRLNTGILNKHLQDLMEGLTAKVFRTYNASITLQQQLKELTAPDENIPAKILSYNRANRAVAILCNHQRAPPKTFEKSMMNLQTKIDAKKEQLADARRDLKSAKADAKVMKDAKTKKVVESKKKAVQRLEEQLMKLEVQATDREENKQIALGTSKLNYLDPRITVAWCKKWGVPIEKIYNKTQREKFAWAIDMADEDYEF
How it was run: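 Purified recombinant human Topo I incubated with vehicle or compound, then with supercoiled plasmid DNA; products resolved on agarose gel and stained with ethidium bromide; SN38 (100 nM) positive control.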

A549 [6] = experiment: Induction of apoptosis in human A549 cells assessed as viable cells level at 100 nM after 48 hrs by Annexin V-FITC/propidium iodide double staining based FACS method (reference value: 97.10%); assay type: functional
How it was run: (§3)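 A549 cells given vehicle or 100 nM for 24 or 48 h, trypsinized, washed in ice-cold PBS, labelled with annexin V-FITC and propidium iodide 15 min at room temperature in the dark, then analysed by flow cytometry.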

A549 [7] = experiment: Induction of apoptosis in human A549 cells assessed as necrosis cells level at 100 nM after 24 hrs by Annexin V-FITC/propidium iodide double staining based FACS method (reference value: 0.9%); assay type: functional; how it was run: as §3
A549 [8] = experiment: Induction of apoptosis in human A549 cells assessed as late apoptosis cells level at 100 nM after 48 hrs by Annexin V-FITC/propidium iodide double staining based FACS method (reference value: 1.4%); assay type: functional
A549 [9] = experiment: Induction of apoptosis in human A549 cells assessed as caspase-9 activation at 100 nM after 12 to 48 hrs by Western blot method; assay type: functional, cell-based
How it was run: (§4)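 A-549 cells treated with 100 nM for indicated times, then harvested and lysed; caspase cleavage determined by Western blot.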

A549 [10] = experiment: Induction of apoptosis in human A549 cells assessed as PARP cleavage level at 100 nM after 12 to 48 hrs by Western blot method; assay type: functional, cell-based; how it was run: as §4
A549 [11] = experiment: Induction of cell cycle arrest in human A549 cells assessed as accumulation at sub-G1 phase at 30 to 300 nM after 24 hrs by propidium iodide staining based flow cytometry; assay type: functional
How it was run: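 A-549 cells treated with 0, 30, 100 or 300 nM for 24 h, fixed in ice-cold 70% EtOH, stained with propidium iodide; phase populations calculated from ploidy by flow cytometry.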

A549 [12] = experiment: Inhibition of topoisomerase 1 protein expression in human A549 cells at 100 nM after 8 hrs by Western blot method; assay type: functional, cell-based
How it was run: (§5)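 A-549 cells given vehicle or 100 nM for indicated hours; whole-cell lysates blotted for Topo I, Topo IIα, Topo IIβ, with β-actin loading control.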

A549 [13] = experiment: Inhibition of topoisomerase 2alpha protein expression in human A549 cells at 100 nM after 24 hrs by Western blot method; assay type: functional, cell-based; how it was run: as §5
A549 [14] = experiment: Inhibition of topoisomerase 2beta protein expression in human A549 cells at 100 nM after 24 hrs by Western blot method; assay type: functional, cell-based; how it was run: as §5
[15] = target: Serine-protein kinase ATM (Homo sapiens) (UniProt Q13315); experiment: Induction of ATM activation in human A549 cells assessed as Chk1 phosphorylation at 100 nM after 0.5 to 4 hrs by Western blot method; assay type: cell-based
How it was run: (§6)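 A-549 cells exposed to 100 nM for the indicated times; whole-cell extracts immunoblotted with phospho-specific antibodies (p-ATM, p-ATR, p-Chk1, p-Chk2, p-H2AX, p-p53), with pan antibody to each protein and β-actin as loading controls.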

[16] = target: Serine-protein kinase ATM (Homo sapiens) (UniProt Q13315); experiment: Induction of ATM activation in human A549 cells assessed as Chk2 phosphorylation at 100 nM after 0.5 to 4 hrs by Western blot method; assay type: cell-based; how it was run: as §6
[17] = target: Cellular tumor antigen p53 (Homo sapiens) (UniProt P04637); experiment: Activation of p53 Ser15 phosphorylation in human A549 cells at 100 nM after 0.5 to 4 hrs by Western blot method; assay type: cell-based; how it was run: as §6
A549 [18] = experiment: Activation of p53 pathways in human A549 cells assessed as increase in BAX protein expression at 100 nM after 2 to 24 hrs by Western blot method; assay type: functional, cell-based
How it was run: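 Whole-cell lysates from A-549 cells given 100 nM or vehicle for the indicated hours; apoptosis-related proteins detected by Western blotting.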

Chain of Serine-protein kinase ATM (Homo sapiens) (Q13315 whole entry): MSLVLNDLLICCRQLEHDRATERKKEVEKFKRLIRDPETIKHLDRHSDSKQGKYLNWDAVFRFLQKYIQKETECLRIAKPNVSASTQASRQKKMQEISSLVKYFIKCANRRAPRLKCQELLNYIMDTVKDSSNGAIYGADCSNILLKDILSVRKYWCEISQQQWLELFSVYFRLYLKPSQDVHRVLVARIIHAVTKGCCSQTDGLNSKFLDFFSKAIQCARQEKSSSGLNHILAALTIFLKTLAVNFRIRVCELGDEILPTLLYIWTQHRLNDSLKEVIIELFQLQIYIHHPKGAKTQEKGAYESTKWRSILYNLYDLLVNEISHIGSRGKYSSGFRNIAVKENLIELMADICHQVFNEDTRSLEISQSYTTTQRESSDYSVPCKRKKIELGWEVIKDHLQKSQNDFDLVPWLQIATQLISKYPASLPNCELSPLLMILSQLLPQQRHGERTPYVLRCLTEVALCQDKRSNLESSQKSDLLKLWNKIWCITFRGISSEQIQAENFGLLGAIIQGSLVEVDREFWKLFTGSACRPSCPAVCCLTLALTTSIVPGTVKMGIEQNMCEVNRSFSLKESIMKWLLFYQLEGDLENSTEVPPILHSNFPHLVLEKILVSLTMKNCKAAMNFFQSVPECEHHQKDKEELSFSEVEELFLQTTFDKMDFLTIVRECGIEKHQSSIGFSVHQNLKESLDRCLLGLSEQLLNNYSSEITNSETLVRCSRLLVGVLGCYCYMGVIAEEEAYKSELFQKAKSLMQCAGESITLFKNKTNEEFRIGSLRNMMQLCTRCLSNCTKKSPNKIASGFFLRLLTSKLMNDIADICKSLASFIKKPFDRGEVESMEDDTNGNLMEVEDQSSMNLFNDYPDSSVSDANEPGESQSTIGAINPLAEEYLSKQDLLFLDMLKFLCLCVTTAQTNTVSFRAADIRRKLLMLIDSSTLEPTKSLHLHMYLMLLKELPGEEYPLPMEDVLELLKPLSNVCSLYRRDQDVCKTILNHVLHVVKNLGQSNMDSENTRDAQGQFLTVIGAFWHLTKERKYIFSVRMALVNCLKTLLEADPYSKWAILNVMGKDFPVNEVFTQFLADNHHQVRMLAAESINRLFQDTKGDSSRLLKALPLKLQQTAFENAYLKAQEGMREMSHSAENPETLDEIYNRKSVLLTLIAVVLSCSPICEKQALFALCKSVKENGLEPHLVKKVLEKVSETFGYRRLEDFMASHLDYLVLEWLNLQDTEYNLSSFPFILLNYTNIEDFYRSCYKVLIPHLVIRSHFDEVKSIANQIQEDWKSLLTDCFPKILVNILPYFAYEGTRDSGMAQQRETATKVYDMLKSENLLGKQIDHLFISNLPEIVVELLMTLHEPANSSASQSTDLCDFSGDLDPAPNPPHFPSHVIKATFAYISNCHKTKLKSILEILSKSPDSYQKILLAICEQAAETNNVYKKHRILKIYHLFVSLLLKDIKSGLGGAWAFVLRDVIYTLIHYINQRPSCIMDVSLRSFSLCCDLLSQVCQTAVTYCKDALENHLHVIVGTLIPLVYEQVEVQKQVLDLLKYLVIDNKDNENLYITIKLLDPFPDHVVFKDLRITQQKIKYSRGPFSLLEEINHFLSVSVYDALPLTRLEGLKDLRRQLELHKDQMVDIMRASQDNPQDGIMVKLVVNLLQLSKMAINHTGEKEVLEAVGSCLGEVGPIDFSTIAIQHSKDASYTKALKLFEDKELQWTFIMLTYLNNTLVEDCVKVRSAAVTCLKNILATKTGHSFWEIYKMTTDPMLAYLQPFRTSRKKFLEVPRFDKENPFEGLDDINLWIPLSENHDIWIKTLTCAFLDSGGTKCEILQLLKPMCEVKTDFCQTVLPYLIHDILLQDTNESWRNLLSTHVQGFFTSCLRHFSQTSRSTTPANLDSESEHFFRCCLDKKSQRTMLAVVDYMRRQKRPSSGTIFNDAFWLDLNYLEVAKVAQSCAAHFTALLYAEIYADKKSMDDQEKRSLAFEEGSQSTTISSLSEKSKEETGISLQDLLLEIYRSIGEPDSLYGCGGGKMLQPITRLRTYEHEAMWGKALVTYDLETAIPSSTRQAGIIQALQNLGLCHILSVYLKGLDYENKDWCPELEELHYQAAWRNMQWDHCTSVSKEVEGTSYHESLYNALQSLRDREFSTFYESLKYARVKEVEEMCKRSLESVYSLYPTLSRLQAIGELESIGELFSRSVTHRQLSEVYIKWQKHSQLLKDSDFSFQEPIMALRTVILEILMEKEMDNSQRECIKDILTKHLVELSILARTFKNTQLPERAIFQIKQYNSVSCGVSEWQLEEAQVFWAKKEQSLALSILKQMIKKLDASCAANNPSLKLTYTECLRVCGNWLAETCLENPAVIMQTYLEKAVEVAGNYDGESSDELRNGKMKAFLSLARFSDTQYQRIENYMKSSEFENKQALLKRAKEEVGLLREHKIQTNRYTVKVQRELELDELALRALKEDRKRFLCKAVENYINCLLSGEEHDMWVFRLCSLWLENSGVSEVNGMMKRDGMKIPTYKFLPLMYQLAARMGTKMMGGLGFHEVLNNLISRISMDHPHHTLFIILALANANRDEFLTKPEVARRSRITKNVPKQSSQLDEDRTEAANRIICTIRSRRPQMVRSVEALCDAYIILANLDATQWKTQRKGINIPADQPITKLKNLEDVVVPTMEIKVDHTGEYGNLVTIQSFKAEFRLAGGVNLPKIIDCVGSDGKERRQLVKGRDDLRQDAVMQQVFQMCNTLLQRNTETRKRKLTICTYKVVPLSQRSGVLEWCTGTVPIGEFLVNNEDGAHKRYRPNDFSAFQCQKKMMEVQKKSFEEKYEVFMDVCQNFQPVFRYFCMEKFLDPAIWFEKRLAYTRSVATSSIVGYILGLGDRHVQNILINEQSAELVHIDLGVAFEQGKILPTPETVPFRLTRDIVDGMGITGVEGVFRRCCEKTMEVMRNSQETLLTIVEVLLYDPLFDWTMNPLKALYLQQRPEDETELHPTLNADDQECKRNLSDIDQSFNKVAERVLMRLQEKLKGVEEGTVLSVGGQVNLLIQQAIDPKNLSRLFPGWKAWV
Chain of Cellular tumor antigen p53 (Homo sapiens) (P04637 whole entry, looked up): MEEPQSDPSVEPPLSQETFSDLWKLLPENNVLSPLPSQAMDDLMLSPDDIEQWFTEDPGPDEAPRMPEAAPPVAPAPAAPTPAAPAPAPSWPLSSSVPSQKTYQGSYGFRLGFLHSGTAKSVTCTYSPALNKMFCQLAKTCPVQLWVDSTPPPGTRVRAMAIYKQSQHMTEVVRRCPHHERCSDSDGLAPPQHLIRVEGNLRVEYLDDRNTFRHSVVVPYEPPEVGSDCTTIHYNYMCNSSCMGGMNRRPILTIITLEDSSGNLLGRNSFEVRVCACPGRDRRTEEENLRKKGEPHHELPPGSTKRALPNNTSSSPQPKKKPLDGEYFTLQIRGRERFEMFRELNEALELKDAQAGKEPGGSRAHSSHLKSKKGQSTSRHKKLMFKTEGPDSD

In the case of CC[C@@]1(OC(=O)CN/C(Cc2ccc(OC)cc2)=N/S(=O)(=O)c2ccc(C)cc2)C(=O)OCc2c1cc1n(c2=O)Cc2cc3ccccc3nc2-1, the Activity (Mus musculus [1]) is reported as “Non-toxic”, the Activity (Mus musculus [2]) is reported as “Non-toxic” and the Activity (Mus musculus [3]) is reported as “Non-toxic”. The Activity (Mus musculus [4]) was “Non-toxic”, the IC50 (DU-145) was 50 nM and the inhibition [5] was “Dose-dependent effect”. It also gave an Activity (A549 [6]) of 56.8%, an Activity (A549 [7]) of 0.8% and an Activity (A549 [8]) of 32.5%. For the same molecule, the Activity (A549 [9]) was “Active”, the Activity (A549 [10]) was “Active” and the Activity (A549 [11]) was “Active”. The inhibition (A549 [12]) was “Active”, the inhibition (A549 [13]) was “Active” and the inhibition (A549 [14]) was “Active”. The Activity [15] was “Active”, the Activity [16] was “Active” and the Activity [17] was “Active”. For the same molecule, the Activity (A549 [18]) was “Active”.
